In ChEMBL document CHEMBL4017460, “A Tobramycin Vector Enhances Synergy and Efficacy of Efflux Pump Inhibitors against Multidrug-Resistant Gram-Negative Bacteria” (J Med Chem, 2017):
Converted amounts (≈) assume the structure as drawn. The source made the active and inactive calls. The calls are words filed in the database; no cut-off is given here.

Tests used:
Pseudomonas aeruginosa [1] = assay: Inhibition of RND efflux pump in Pseudomonas aeruginosa isolate 101885 assessed as potentiation of minocycline-induced antibacterial activity by measuring fold reduction in minocycline MIC at 8 ug/ml after 18 to 24 hrs by microbroth dilution assay
Outline: (§1)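 Checkerboard broth microdilution: antibiotic 2-fold diluted along one axis, adjuvant 2-fold diluted along the other. Overnight culture standardized to 0.5 McFarland in saline, diluted 1:50 in MHB, added to wells, 37 °C for 18 h. MIC is the lowest concentration with no growth. FIC = MIC in combination / MIC alone; FICI = sum of the two FICs; FICI ≤0.5 is synergy.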

Pseudomonas aeruginosa [2] = assay: Inhibition of RND efflux pump in Pseudomonas aeruginosa isolate P259-96918 assessed as potentiation of minocycline-induced antibacterial activity at 8 ug/ml after 18 to 24 hrs by checker board assay
Outline: as §1, with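 “in MHB:” for “broth microdilution:”, “test agent” for “adjuvant”, “wells, incubated” for “wells,”, “FIC index” for “FICI”, “both FICs.” for “the two FICs; FICI ≤0.5 is synergy.”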

Pseudomonas aeruginosa [3] = assay: Inhibition of RND efflux pump in Pseudomonas aeruginosa isolate P260-97103 assessed as potentiation of minocycline-induced antibacterial activity at 0.25 times antibacterial MIC after 18 to 24 hrs by checker board assay
Outline: as §1, with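 “in MHB:” for “broth microdilution:”, “test agent” for “adjuvant”, “wells, incubated” for “wells,”, “FIC index” for “FICI”, “both FICs.” for “the two FICs; FICI ≤0.5 is synergy.”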

Pseudomonas aeruginosa [4] = assay: Inhibition of RND efflux pump in Pseudomonas aeruginosa isolate P262-104354 assessed as potentiation of minocycline-induced antibacterial activity by measuring fold reduction in minocycline MIC at 8 ug/ml after 18 to 24 hrs by microbroth dilution assay; outline: as §1
Pseudomonas aeruginosa [5] = assay: Reduction in flagellum-dependant motility in Pseudomonas aeruginosa PAO1 at sub MIC after 20 hrs in presence of minocycline by swimming motility test; type: functional
Pseudomonas aeruginosa [6] = assay: Antibacterial activity against Pseudomonas aeruginosa PAO1 after 18 to 24 hrs by microbroth dilution assay; type: functional
Outline: as §1, with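 “in MHB:” for “broth microdilution:”, “test agent” for “adjuvant”, “wells, incubated” for “wells,”, “FIC index” for “FICI”, “both FICs.” for “the two FICs; FICI ≤0.5 is synergy.”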

Enterobacter cloacae [7] = assay: Inhibition of RND efflux pump in Enterobacter cloacae isolate 117029 assessed as potentiation of minocycline-induced antibacterial activity at 8 ug/ml after 18 to 24 hrs by microbroth dilution assay
Outline: as §1, with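 “in MHB:” for “broth microdilution:”, “test agent” for “adjuvant”, “wells, incubated” for “wells,”, “FIC index” for “FICI”, “both FICs.” for “the two FICs; FICI ≤0.5 is synergy.”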

Pseudomonas aeruginosa [8] = assay: Inhibition of RND efflux pump in Pseudomonas aeruginosa isolate P262-101856 assessed as potentiation of minocycline-induced antibacterial activity by measuring fold reduction in minocycline MIC at 8 ug/ml after 18 to 24 hrs by microbroth dilution assay; outline: as §1
Pseudomonas aeruginosa [9] = assay: Antibacterial activity against Pseudomonas aeruginosa isolate 101885 after 18 to 24 hrs by microbroth dilution assay; type: functional; outline: as §1
Pseudomonas aeruginosa [10] = assay: Inhibition of RND efflux pump in Pseudomonas aeruginosa isolate P262-101856 assessed as potentiation of minocycline-induced antibacterial activity at 8 ug/ml after 18 to 24 hrs by checker board assay
Outline: as §1, with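 “in MHB:” for “broth microdilution:”, “test agent” for “adjuvant”, “wells, incubated” for “wells,”, “FIC index” for “FICI”, “both FICs.” for “the two FICs; FICI ≤0.5 is synergy.”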

[11] = system: Pseudomonas aeruginosa PAO1; assay: Inhibition of RND efflux pump in Pseudomonas aeruginosa PAO1 assessed as potentiation of tigecycline-induced antibacterial activity by measuring fold reduction in tigecycline MIC at 8 ug/ml after 18 to 24 hrs by microbroth dilution assay relative to tigecycline alone; outline: as §1
Pseudomonas aeruginosa [12] = assay: Potentiation of minocycline-induced antibacterial activity against mexAB-oprM/mexCD-oprJ/mexEF-oprN/mexXY/mexJK/opmH deficient Pseudomonas aeruginosa PAO750 after 18 to 24 hrs by microbroth dilution assay; type: functional
[13] = system: Pseudomonas aeruginosa PAO1; assay: Inhibition of RND efflux pump in Pseudomonas aeruginosa PAO1 assessed as potentiation of trimethoprim-induced antibacterial activity […] by microbroth dilution assay
[14] = system: Pseudomonas aeruginosa PAO1; assay: Inhibition of RND efflux pump in Pseudomonas aeruginosa PAO1 assessed as potentiation of minocycline-induced antibacterial activity by measuring minocycline MIC at 8 ug/ml after 18 to 24 hrs by microbroth dilution assay (reference value: 8 ug/ml)
Outline: (§2)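 Absolute minocycline MIC taken from checkerboard broth dilution with a fixed 8 μg/mL adjuvant. Inoculum was a 0.5 McFarland saline suspension diluted 1:50 in MHB, incubated 37 °C for 18 h. MIC is the lowest concentration with no growth.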

Pseudomonas aeruginosa [15] = assay: Inhibition of RND efflux pump in Pseudomonas aeruginosa isolate 100036 assessed as potentiation of minocycline-induced antibacterial activity at 8 ug/ml after 18 to 24 hrs by checker board assay
Outline: as §1, with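 “in MHB:” for “broth microdilution:”, “test agent” for “adjuvant”, “wells, incubated” for “wells,”, “FIC index” for “FICI”, “both FICs.” for “the two FICs; FICI ≤0.5 is synergy.”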

Pseudomonas aeruginosa [16] = assay: Inhibition of RND efflux pump in Pseudomonas aeruginosa isolate P259-96918 assessed as potentiation of minocycline-induced antibacterial activity by measuring fold reduction in minocycline MIC at 8 ug/ml after 18 to 24 hrs by microbroth dilution assay; outline: as §1
Pseudomonas aeruginosa [17] = assay: Inhibition of RND efflux pump in Pseudomonas aeruginosa isolate P262-101856 assessed as potentiation of minocycline-induced antibacterial activity by measuring minocycline MIC at 8 ug/ml after 18 to 24 hrs by microbroth dilution assay (reference value: 128 to 256 ug/ml); outline: as §2
Pseudomonas aeruginosa [18] = assay: Inhibition of RND efflux pump in colistin-resistant Pseudomonas aeruginosa isolate 101243 assessed as potentiation of minocycline-induced antibacterial activity by measuring minocycline MIC at 8 ug/ml after 18 to 24 hrs by microbroth dilution assay (reference value: 32 ug/ml); outline: as §1
Pseudomonas aeruginosa [19] = assay: Antibacterial activity against Pseudomonas aeruginosa isolate P259-96918 after 18 to 24 hrs by microbroth dilution assay; type: functional
Outline: as §1, with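 “in MHB:” for “broth microdilution:”, “test agent” for “adjuvant”, “wells, incubated” for “wells,”, “FIC index” for “FICI”, “both FICs.” for “the two FICs; FICI ≤0.5 is synergy.”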

Pseudomonas aeruginosa [20] = assay: Reduction in flagellum-dependant motility in Pseudomonas aeruginosa PAO1 after 20 hrs by swimming motility test; type: functional
Outline: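 PAO1 flagellum-dependent swimming motility on swimming plates containing sub-MIC compound, compared with plates without compound.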

Pseudomonas aeruginosa [21] = assay: Inhibition of RND efflux pump in Pseudomonas aeruginosa isolate 100036 assessed as potentiation of minocycline-induced antibacterial activity by measuring fold reduction in minocycline MIC at 8 ug/ml after 18 to 24 hrs by microbroth dilution assay; outline: as §1
Pseudomonas aeruginosa [22] = assay: Antibacterial activity against Pseudomonas aeruginosa isolate P262-101856 after 18 to 24 hrs by microbroth dilution assay; type: functional; outline: as §1
Pseudomonas aeruginosa [23] = assay: Antibacterial activity against colistin-resistant Pseudomonas aeruginosa isolate 101243 after 18 to 24 hrs by microbroth dilution assay; type: functional; outline: as §1
Enterobacter cloacae [24] = assay: Inhibition of RND efflux pump in Enterobacter cloacae isolate 117029 assessed as potentiation of minocycline-induced antibacterial activity by measuring fold reduction in minocycline MIC at 8 ug/ml after 18 to 24 hrs by microbroth dilution assay; outline: as §2
[25] = system: Pseudomonas aeruginosa PAO1; assay: Inhibition of RND efflux pump in Pseudomonas aeruginosa PAO1 assessed as potentiation of chloramphenicol-induced antibacterial activity […] by microbroth dilution assay
Pseudomonas aeruginosa [26] = assay: Inhibition of RND efflux pump in colistin-resistant Pseudomonas aeruginosa isolate 101243 assessed as potentiation of minocycline-induced antibacterial activity at 8 ug/ml after 18 to 24 hrs by checker board assay; outline: as §1
Pseudomonas aeruginosa [27] = assay: Antibacterial activity against Pseudomonas aeruginosa isolate P260-97103 after 18 to 24 hrs by microbroth dilution assay; type: functional
Outline: as §1, with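 “in MHB:” for “broth microdilution:”, “test agent” for “adjuvant”, “wells, incubated” for “wells,”, “FIC index” for “FICI”, “both FICs.” for “the two FICs; FICI ≤0.5 is synergy.”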

Pseudomonas aeruginosa [28] = assay: Inhibition of RND efflux pump in Pseudomonas aeruginosa isolate P260-97103 assessed as potentiation of minocycline-induced antibacterial activity by measuring minocycline MIC at 0.25 times antibacterial MIC after 18 to 24 hrs by microbroth dilution assay (reference value: 8 to 16 ug/ml); outline: as §1

SMILES | fold change (FC) (Pseudomonas aeruginosa [1]) | fractional inhibitory concentration index (FICI) (Pseudomonas aeruginosa [2]) | fractional inhibitory concentration index (FICI) (Pseudomonas aeruginosa [3]) | fold change (FC) (Pseudomonas aeruginosa [4]) | Activity (Pseudomonas aeruginosa [5]) | MIC (Pseudomonas aeruginosa [6]) [µg/mL] | fractional inhibitory concentration index (FICI) (Enterobacter cloacae [7]) | fold change (FC) (Pseudomonas aeruginosa [8]) | MIC (Pseudomonas aeruginosa [9]) [µg/mL] | fractional inhibitory concentration index (FICI) (Pseudomonas aeruginosa [10]) | fold change (FC) [11] | Activity (Pseudomonas aeruginosa [12]) | fractional inhibitory concentration index (FICI) [13] | MIC [14] [µg/mL] | fractional inhibitory concentration index (FICI) (Pseudomonas aeruginosa [15]) | fold change (FC) (Pseudomonas aeruginosa [16]) | MIC (Pseudomonas aeruginosa [17]) [µg/mL] | MIC (Pseudomonas aeruginosa [18]) [µg/mL] | MIC (Pseudomonas aeruginosa [19]) [µg/mL] | Activity (Pseudomonas aeruginosa [20]) | further results
NC[C@H]1C[C@H](C(=O)N[C@H](CCc2ccccc2)C(=O)Nc2ccc3ccccc3c2)N(CCCCCCCCCCCCO[C@@H]2[C@@H](O[C@H]3O[C@H](CO)[C@@H](O)[C@H](N)[C@H]3O)[C@H](N)C[C@H](N)[C@H]2O[C@H]2O[C@H](CN)[C@@H](O)C[C@H]2N)C1 | 8 to 256 | 0.03 | 0.31 | 8 to 256 | Active | 32 (≈ 30.1 µM) | 0.13 | 8 to 256 | 16 (≈ 15 µM) | 0.08 | 8 to 64 | inactive | < 0.1 | 0.12 | 0.06 | 8 to 256 | < 1 | 0.5 | 64 (≈ 60.1 µM) | Dose-dependent effect | fold change (FC) (Pseudomonas aeruginosa [21]): 8 to 256; MIC (Pseudomonas aeruginosa [22]): 32 µg/mL (≈ 30.1 µM); MIC (Pseudomonas aeruginosa [23]): 16 µg/mL (≈ 15 µM); fold change (FC) (Enterobacter cloacae [24]): 4 to 256; fractional inhibitory concentration index (FICI) [25]: < 0.1; fractional inhibitory concentration index (FICI) (Pseudomonas aeruginosa [26]): 0.19; MIC (Pseudomonas aeruginosa [27]): 4 µg/mL (≈ 3.76 µM); MIC (Pseudomonas aeruginosa [28]): 0.5 µg/mL
Cl.Cl.Cl.Cl.Cl.Cl.Cl.NC[C@H]1O[C@H](O[C@H]2[C@H](OCCCCCCCCCCCCN3CCN(Cc4cccc5ccccc45)CC3)[C@@H](O[C@H]3O[C@H](CO)[C@@H](O)[C@H](N)[C@H]3O)[C@H](N)C[C@@H]2N)[C@H](N)C[C@@H]1O | 8 to 256 | 0.02 | 0.25 | 8 to 256 | Active | 64 | 0.03 to 0.16 | 8 to 256 | 256 | 0.09 | 8 to 64 | inactive | < 0.1 | 0.5 | 0.02 | 8 to 256 | 4 | 1 | > 1020 | Dose-dependent effect | fold change (FC) (Pseudomonas aeruginosa [21]): 8 to 256; MIC (Pseudomonas aeruginosa [22]): 64 µg/mL; MIC (Pseudomonas aeruginosa [23]): 64 µg/mL; fold change (FC) (Enterobacter cloacae [24]): 4 to 256; fractional inhibitory concentration index (FICI) [25]: < 0.1; fractional inhibitory concentration index (FICI) (Pseudomonas aeruginosa [26]): 0.28; MIC (Pseudomonas aeruginosa [27]): 2 µg/mL; MIC (Pseudomonas aeruginosa [28]): 0.5 µg/mL
Cl.Cl.Cl.Cl.Cl.Cl.NC[C@H]1O[C@H](O[C@H]2[C@H](OCCCCCCCCCCCCN3CC[C@@H](c4ccc(F)cc4)[C@H](COc4ccc5c(c4)OCO5)C3)[C@@H](O[C@H]3O[C@H](CO)[C@@H](O)[C@H](N)[C@H]3O)[C@H](N)C[C@@H]2N)[C@H](N)C[C@@H]1O | 8 to 256 | 0.02 | 0.19 | 8 to 256 | Active | 32 | 0.02 to 0.14 | 8 to 256 | 32 | 0.13 | 8 to 64 | inactive | < 0.1 | 0.25 | 0.05 | 8 to 256 | 1 | 1 | > 512 | Dose-dependent effect | fold change (FC) (Pseudomonas aeruginosa [21]): 8 to 256; MIC (Pseudomonas aeruginosa [22]): 32 µg/mL; MIC (Pseudomonas aeruginosa [23]): 32 µg/mL; fold change (FC) (Enterobacter cloacae [24]): 4 to 256; fractional inhibitory concentration index (FICI) [25]: < 0.1; fractional inhibitory concentration index (FICI) (Pseudomonas aeruginosa [26]): 0.38; MIC (Pseudomonas aeruginosa [27]): 8 µg/mL; MIC (Pseudomonas aeruginosa [28]): < 1 µg/mL
